One block for each compound: values may come before it.
Legend:
A549 = experiment: Cytotoxicity against human A549 cells after 72 hrs by CCK8 assay; type: functional, cell-based; conditions: A549, 72 h
U-937 = experiment: Cytotoxicity against human U937 cells after 72 hrs by CCK8 assay; conditions: U-937, 72 h
HeLa = experiment: Cytotoxicity against human HeLa cells after 72 hrs by CCK8 assay; type: functional, cell-based
HepG2 = experiment: Cytotoxicity against human HepG2 cells after 72 hrs by CCK8 assay; conditions: HepG2, 72 h
[1] = target: Cyclin-dependent kinase 2 (Homo sapiens, UniProt P24941); experiment: Binding affinity to CDK2 (unknown origin) by surface plasmon resonance analysis
Summary of the method: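 CDK-2 amine-coupled to CM5 chip flow cell 2 (50 μg/mL in 10 mM acetate pH 4.5, ~5500 RU). BSA reference cell (pH 3.8, ~6000 RU) subtracted. Running buffer PBS pH 7.4, 25 °C, 30 μL/min. Analytes at several concentrations injected 120 s, 120 s dissociation, with solvent correction. Glycine-HCl pH 2.1 regeneration for 30 s. Kd from steady-state affinity model fit.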

Structure (SMILES): C=C1CCC[C@H]2[C@](C)(CC3=C(O)C(=O)C=C(NCCc4ccccc4)C3=O)[C@@H](C)CC[C@]12C
IC50 (A549): > 10 µM
IC50 (U-937): 0.6 µM
IC50 (HeLa): 5.4 µM
IC50 (HepG2): 3.5 µM

Kd [1]: 4.8 µM
Structure (SMILES): C=C1CCC[C@H]2[C@]3(C)CC4=C(O[C@]3(C)CC[C@]12C)C(=O)C=C(NC)C4=O
IC50 (A549): > 10 µM

Structure (SMILES): C=C1CCC[C@@]23OC4=C(C[C@]2(C)[C@@H](C)CC[C@@]13C)C(=O)C(OCC)=CC4=O
IC50 (A549): > 10 µM

Structure (SMILES): C=C1CCC[C@@H]2[C@@]1(C)CC[C@@]1(C)OC3=C(C[C@@]21C)C(=O)C(NC)=CC3=O
IC50 (A549): > 10 µM

Structure (SMILES): C=C1CCC[C@H]2[C@]3(C)CC4=C(O[C@]3(C)CC[C@]12C)C(=O)C=C(OCC)C4=O
IC50 (A549): > 10 µM

Structure (SMILES): C=C1CCC[C@@]23OC4=C(C[C@]2(C)[C@@H](C)CC[C@@]13C)C(=O)C(NC)=CC4=O
IC50 (A549): > 10 µM

Structure (SMILES): CCOC1=CC(=O)C2=C(C[C@@H]3[C@@]4(C)CCCC(C)(C)[C@@H]4CC[C@@]3(C)O2)C1=O
IC50 (A549): > 10 µM

Structure (SMILES): COc1cccc2c1C(=O)c1c(O)c3c(c(O)c1C2=O)C[C@@](O)(C(=O)CO)C[C@@H]3O[C@H]1C[C@H](N)[C@H](O)[C@H](C)O1 [DOXORUBICIN]
IC50 (A549): 0.1 µM

From ChEMBL document CHEMBL4118028, “Sesquiterpene Quinones/Hydroquinones from the Marine Sponge Spongia pertusa Esper” (J Nat Prod, 2017)
